Measurements published in ChEMBL document CHEMBL2034930, “Alkylidene branched lupane derivatives: synthesis and antitumor activity” (Eur J Med Chem, 2012).
Active and inactive are the calls of the source. No cut-off for these calls is given here.

Columns and labels:
[1] = Solubility of the compound in water; format: physicochemical; conditions: buffer
[2] = Cytotoxicity against human A253 cells after 96 hrs by SRB assay; format: functional, cell-based
Procedure, shortened: (§1)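 Cells exposed to test compounds for 96 h, then viable cells measured by sulforhodamine B staining as a percentage of untreated controls. IC50 read from dose-response curves, averaged over at least three independent experiments. Compounds tested free and also encapsulated in soybean-lecithin liposomes extruded through a 100 nm polycarbonate membrane (hydrodynamic diameter 70-120 nm, Z-average 105 nm, encapsulation >96% by HPLC).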

[3] = system: 8505C; assay: Cytotoxicity against human 8505C cells after 96 hrs by SRB assay; format: functional, cell-based; procedure, shortened: as §1
[4] = system: A-431; assay: Cytotoxicity against human A431 cells after 96 hrs by SRB assay; format: functional, cell-based; procedure, shortened: as §1
[5] = system: A549; assay: Induction of apoptosis in human A549 cells at 0.8 uM by acridine orange/ethidium bromide staining; format: functional, cell-based
[6] = Cytotoxicity against human Lipo cells after 96 hrs by SRB assay; format: functional, cell-based; procedure, shortened: as §1
[7] = system: HCT-8; assay: Cytotoxicity against human HCT8 cells after 96 hrs by SRB assay; format: functional, cell-based; procedure, shortened: as §1
[8] = system: A549; assay: Cytotoxicity against human A549 cells after 96 hrs by SRB assay; format: functional, cell-based; procedure, shortened: as §1
[9] = system: SW480; assay: Induction of apoptosis in human SW480 cells assessed as DNA laddering at 6 uM after 24 hrs; format: functional, cell-based
[10] = system: HCT-116; assay: Cytotoxicity against human HCT116 cells after 96 hrs by SRB assay; format: functional, cell-based; procedure, shortened: as §1
[11] = system: FaDu; assay: Cytotoxicity against human FADU cells after 96 hrs by SRB assay; format: functional, cell-based; procedure, shortened: as §1
[12] = system: SW-1736; assay: Cytotoxicity against human SW1736 cells after 96 hrs by SRB assay; format: functional, cell-based; procedure, shortened: as §1
[13] = Cytotoxicity against human 518A2 cells after 96 hrs by SRB assay; format: functional, cell-based; procedure, shortened: as §1
[14] = system: SW480; assay: Cytotoxicity against human SW480 cells after 96 hrs by SRB assay; format: functional, cell-based; procedure, shortened: as §1
[15] = system: DLD-1; assay: Cytotoxicity against human DLD1 cells after 96 hrs by SRB assay; format: functional, cell-based; procedure, shortened: as §1
[16] = system: NIH3T3; assay: Cytotoxicity against mouse NIH/3T3 cells after 96 hrs by SRB assay; format: cell-based; conditions: NIH3T3, 96 h; procedure, shortened: as §1
[17] = system: A2780; assay: Cytotoxicity against human A2780 cells after 96 hrs by SRB assay; format: functional, cell-based; procedure, shortened: as §1
[18] = system: MCF7; assay: Cytotoxicity against human MCF7 cells after 96 hrs by SRB assay; format: functional, cell-based; procedure, shortened: as §1
[19] = system: HT-29; assay: Cytotoxicity against human HT-29 cells after 96 hrs by SRB assay; format: functional, cell-based; procedure, shortened: as §1
[20] = Chemical stability of the compound; format: physicochemical
[21] = system: SW480; assay: Induction of apoptosis in human SW480 cells assessed as DNA laddering at IC90 concentration after 24 hrs
[22] = Homo sapiens, A253, 96 h, read-out: IC50
[23] = Homo sapiens, 8505C, 96 h, read-out: IC50
[24] = Homo sapiens, A-431, 96 h, read-out: IC50
[25] = Homo sapiens, Lipo, 96 h, read-out: IC50
[26] = Homo sapiens, HCT-8, 96 h, read-out: IC50
[27] = Homo sapiens, A549, 96 h, read-out: IC50
[28] = Homo sapiens, HCT-116, 96 h, read-out: IC50
[29] = Homo sapiens, FaDu, 96 h, read-out: IC50
[30] = Homo sapiens, SW-1736, 96 h, read-out: IC50
[31] = Homo sapiens, 518A2, 96 h, read-out: IC50
[32] = Homo sapiens, SW480, 96 h, read-out: IC50
[33] = Homo sapiens, DLD-1, 96 h, read-out: IC50
[34] = Homo sapiens, A2780, 96 h, read-out: IC50
[35] = Homo sapiens, MCF7, 96 h, read-out: IC50
[36] = Homo sapiens, HT-29, 96 h, read-out: IC50

Compound | solubility [1] | IC50 [2, 22] | IC50 [3, 23] | IC50 [4, 24] | IC50 [6, 25] | IC50 [7, 26] | IC50 [8, 27] | IC50 [10, 28] | IC50 [11, 29] | IC50 [12, 30] | IC50 [13, 31] | IC50 [14, 32] | IC50 [15, 33] | IC50 [16] | IC50 [17, 34] | IC50 [18, 35] | IC50 [19, 36] | further results
C=C(C)[C@@H]1CC[C@]2(C=O)CC[C@]3(C)[C@H](CC[C@@H]4[C@@]5(C)CCC(=O)C(C)(C)[C@@H]5CC[C@]43C)[C@@H]12 [BETULONAL] | Insoluble | – | – | – | – | – | – | – | – | – | – | – | – | – | – | – | – | –
C=C(C)[C@@H]1CC[C@]2(C(=O)OC)CC[C@]3(C)[C@H](CC[C@@H]4[C@@]5(C)C[C@@]6(CCN=N6)C(=O)C(C)(C)[C@@H]5CC[C@]43C)[C@@H]12 | Insoluble | – | – | – | – | – | – | – | – | – | – | – | – | – | – | – | – | IC50 ([2]; a253): > 30000 nM; IC50 ([3]; 8505c): > 30000 nM; IC50 ([4]; a-431): > 30000 nM; IC50 ([6]; lipo): > 30 µmol; IC50 ([7]; hct-8): > 30 µmol; IC50 ([8]; a549): > 30000 nM; IC50 ([10]; hct-116): > 30 µmol; IC50 ([11]; fadu): > 30000 nM; IC50 ([12]; sw-1736): > 30 µmol; IC50 ([13]; 518a2): > 30000 nM; IC50 ([14]; sw480): > 30 µmol; IC50 ([15]; dld-1): > 30000 nM; IC50 ([17]; a2780): > 30000 nM; IC50 ([18]; mcf7): > 30 µmol; IC50 ([19]; ht-29): > 30 µmol
C=C1C[C@]2(C)[C@H]3CC[C@@H]4[C@H]5[C@H](C(=C)C)CC[C@]5(C=O)CC[C@@]4(C)[C@]3(C)CC[C@H]2C(C)(C)C1=O | Insoluble | 1000 nM | 1300 nM | 3000 nM | 2700 nM | 7100 nM | 1800 nM | 3200 nM | 5100 nM | 2100 nM | 3800 nM | 2700 nM | 3700 nM | 4700 nM | 1300 nM | 2100 nM | 7100 nM | –
C=C(C)[C@@H]1CC[C@]2(CO)CC[C@]3(C)[C@H](CC[C@@H]4[C@@]5(C)CC[C@H](O)C(C)(C)[C@@H]5CC[C@]43C)[C@@H]12 [BETULIN] | Insoluble | – | – | – | – | – | – | – | – | – | – | – | – | – | – | – | – | –
C=C1C[C@]2(C)[C@H]3CC[C@@H]4[C@H]5[C@H](C(=C)C)CC[C@]5(C(=O)N5CCSCC5)CC[C@@]4(C)[C@]3(C)CC[C@H]2C(C)(C)C1=O | Insoluble | 1400 nM | 1500 nM | 1400 nM | 1500 nM | 1500 nM | 1500 nM | 1300 nM | 1600 nM | 1500 nM | 1500 nM | 1500 nM | 1500 nM | 1900 nM | 1000 nM | 1400 nM | 1600 nM | –
C=C(C)[C@@H]1CC[C@]2(C(=O)OC)CC[C@]3(C)[C@H](CC[C@@H]4[C@@]5(C)CCC(=O)C(C)(C)[C@@H]5CC[C@]43C)[C@@H]12 [METHYL BETULONATE] | Insoluble | – | – | – | – | – | – | – | – | – | – | – | – | – | – | – | – | –
C=C/C=C1/C[C@]2(C)[C@H]3CC[C@@H]4[C@H]5[C@H](C(=C)C)CC[C@]5(C(=O)OC)CC[C@@]4(C)[C@]3(C)CC[C@H]2C(C)(C)C1=O | Insoluble | 10400 nM | 11300 nM | 13000 nM | 11600 nM | 14000 nM | 13000 nM | 14600 nM | 17000 nM | 15000 nM | 11500 nM | 10500 nM | 14200 nM | 13100 nM | 11200 nM | 11200 nM | 10900 nM | –
C=C(C)[C@@H]1CC[C@]2(C(=O)O)CC[C@]3(C)[C@H](CC[C@@H]4[C@@]5(C)CCC(=O)C(C)(C)[C@@H]5CC[C@]43C)[C@@H]12 [BETUNOLIC ACID] | Insoluble | – | – | – | – | – | – | – | – | – | – | – | – | – | – | – | – | –
C=C1C[C@]2(C)[C@H]3CC[C@@H]4[C@H]5[C@H](C(=C)C)CC[C@]5(C(=O)O)CC[C@@]4(C)[C@]3(C)CC[C@H]2C(C)(C)C1=O | Insoluble | 400 nM | 600 nM | 200 nM | 600 nM | 200 nM | 600 nM | 200 nM | 500 nM | 400 nM | 500 nM | 400 nM | 400 nM | 800 nM | 600 nM | 300 nM | 400 nM | Activity [5]: Active; Activity [21]: Active

The next lines start with results.

solubility [1] | Compound | IC50 [2, 22] | IC50 [3, 23] | IC50 [4, 24] | IC50 [6, 25] | IC50 [7, 26] | IC50 [8, 27] | IC50 [10, 28] | IC50 [11, 29] | IC50 [12, 30] | IC50 [13, 31] | IC50 [14, 32] | IC50 [15, 33] | IC50 [16] | IC50 [17, 34] | IC50 [18, 35] | IC50 [19, 36] | further results
Insoluble | C=C1C[C@]2(C)[C@H]3CC[C@@H]4[C@H]5[C@H](C(=C)C)CC[C@]5(C(=O)OC)CC[C@@]4(C)[C@]3(C)CC[C@H]2C(C)(C)C1=O | 4000 nM | 5000 nM | 4900 nM | 4600 nM | 9000 nM | 5100 nM | 4500 nM | 7700 nM | 4900 nM | 4200 nM | 4500 nM | 6400 nM | 4900 nM | 5100 nM | 4400 nM | 5900 nM | Activity [5]: Active; Activity [9]: Active
Insoluble | C=C(C)[C@@H]1CC[C@]2(C(=O)OC)CC[C@]3(C)[C@H](CC[C@@H]4[C@@]5(C)C/C(=C\C)C(=O)C(C)(C)[C@@H]5CC[C@]43C)[C@@H]12 | 21600 nM | 26400 nM | 26400 nM | 27800 nM | 17200 nM | > 30000 nM | 24000 nM | 22400 nM | 21900 nM | > 30000 nM | 16000 nM | > 30000 nM | 29100 nM | 16100 nM | 27200 nM | > 30000 nM | –
Insoluble | C=C(C)[C@@H]1CC[C@]2(C(=O)OC)CC[C@]3(C)[C@H](CC[C@@H]4[C@@]5(C)C[C@@H](CSCCO)C(=O)C(C)(C)[C@@H]5CC[C@]43C)[C@@H]12 | 1500 nM | 2300 nM | 1700 nM | 1800 nM | 2500 nM | 2100 nM | 1900 nM | 2500 nM | 2100 nM | 1500 nM | 1500 nM | 2500 nM | 2100 nM | 1600 nM | 1500 nM | 1400 nM | Activity [5]: Active; Activity [9]: Active
Insoluble | C=C(C)[C@@H]1CC[C@]2(C(=O)OC)CC[C@]3(C)[C@H](CC[C@@H]4[C@@]5(C)C[C@@H](CC[N+](=O)[O-])C(=O)C(C)(C)[C@@H]5CC[C@]43C)[C@@H]12 | – | – | – | – | – | – | – | – | – | – | – | – | – | – | – | – | –
Insoluble | C=C(C)[C@@H]1CC[C@]2(C(=O)OC)CC[C@]3(C)[C@H](CC[C@@H]4[C@@]5(C)C[C@@H](CN(C)C)C(=O)C(C)(C)[C@@H]5CC[C@]43C)[C@@H]12 | – | – | – | – | – | – | – | – | – | – | – | – | – | – | – | – | Stability [20]: Unstable
Insoluble | C=C(C)[C@@H]1CC[C@]2(C(=O)OC)CC[C@]3(C)[C@H](CC[C@@H]4[C@@]5(C)C[C@@H](CS(=O)(=O)CCO)C(=O)C(C)(C)[C@@H]5CC[C@]43C)[C@@H]12 | 2500 nM | 3400 nM | 2800 nM | 2700 nM | 4000 nM | 3300 nM | 2800 nM | 3800 nM | 3300 nM | 2600 nM | 2600 nM | 4400 nM | 3200 nM | 2600 nM | 2600 nM | 2500 nM | –
